In test [1] the target is T1, M-phase inducer phosphatase 2 (Homo sapiens, UniProt P30305).
T1 sequence (P30305 whole entry): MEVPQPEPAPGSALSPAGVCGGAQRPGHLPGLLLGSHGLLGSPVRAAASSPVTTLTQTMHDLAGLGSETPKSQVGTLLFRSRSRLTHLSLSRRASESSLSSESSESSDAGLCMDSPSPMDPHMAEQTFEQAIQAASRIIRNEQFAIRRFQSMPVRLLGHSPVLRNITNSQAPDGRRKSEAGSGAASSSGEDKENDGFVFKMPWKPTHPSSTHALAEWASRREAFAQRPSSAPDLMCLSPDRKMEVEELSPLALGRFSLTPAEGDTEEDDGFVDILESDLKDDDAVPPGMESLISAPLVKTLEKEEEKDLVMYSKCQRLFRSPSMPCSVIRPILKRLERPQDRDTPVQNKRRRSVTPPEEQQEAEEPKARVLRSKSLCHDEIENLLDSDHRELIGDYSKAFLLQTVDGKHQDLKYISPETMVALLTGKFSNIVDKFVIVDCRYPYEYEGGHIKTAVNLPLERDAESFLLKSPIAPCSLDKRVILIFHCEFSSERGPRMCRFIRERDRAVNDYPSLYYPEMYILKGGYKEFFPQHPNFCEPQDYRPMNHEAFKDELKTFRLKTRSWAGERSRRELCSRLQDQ
In words: Eight point inhibitory concentration against Cell division cycle 25B was determined. In short, it runs like this: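 Cdc25B activity read by UV-vis at 477 nm as product formed from 3-O-methylfluorescein phosphate (mFP) at 50 μM (~5 × Km), time-dependent, initial-velocity conditions (2–5% turnover); eight inhibitor concentrations, IC50 fitted to eq 1. Each reaction compared with a simultaneous no-inhibitor control; selected compounds run in duplicate.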

Test [2] concerns the target T2, M-phase inducer phosphatase 3 (Homo sapiens) (UniProt P30307).
T2 sequence (whole entry): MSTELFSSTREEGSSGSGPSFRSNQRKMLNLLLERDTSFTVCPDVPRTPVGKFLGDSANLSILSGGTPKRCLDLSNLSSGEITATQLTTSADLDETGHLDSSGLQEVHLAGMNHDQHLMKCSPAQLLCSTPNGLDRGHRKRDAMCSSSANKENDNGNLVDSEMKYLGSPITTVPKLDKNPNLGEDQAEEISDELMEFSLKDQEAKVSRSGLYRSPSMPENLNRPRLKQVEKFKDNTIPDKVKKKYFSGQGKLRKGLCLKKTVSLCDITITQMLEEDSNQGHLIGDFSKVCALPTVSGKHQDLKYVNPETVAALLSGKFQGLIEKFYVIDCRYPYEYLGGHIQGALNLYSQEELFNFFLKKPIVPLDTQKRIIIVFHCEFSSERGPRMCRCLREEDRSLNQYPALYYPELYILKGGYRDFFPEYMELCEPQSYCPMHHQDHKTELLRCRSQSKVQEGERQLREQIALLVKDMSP
As to the kind of experiment: Percent inhibition of cell division cycle 25 degree C at 50 uM. In short, it runs like this:
(§1)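 Single-point screen at 50 μM inhibitor against Cdc25A, Cdc25B or Cdc25C with 50 μM 3-O-methylfluorescein phosphate, product followed at 477 nm in time-dependent assays. Activity was compared with a simultaneous no-inhibitor control, and selected compounds were run in duplicate (average error ±7%).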

Test [3] deals with T3, M-phase inducer phosphatase 1 (Homo sapiens) (UniProt P30304).
T3 sequence (whole entry): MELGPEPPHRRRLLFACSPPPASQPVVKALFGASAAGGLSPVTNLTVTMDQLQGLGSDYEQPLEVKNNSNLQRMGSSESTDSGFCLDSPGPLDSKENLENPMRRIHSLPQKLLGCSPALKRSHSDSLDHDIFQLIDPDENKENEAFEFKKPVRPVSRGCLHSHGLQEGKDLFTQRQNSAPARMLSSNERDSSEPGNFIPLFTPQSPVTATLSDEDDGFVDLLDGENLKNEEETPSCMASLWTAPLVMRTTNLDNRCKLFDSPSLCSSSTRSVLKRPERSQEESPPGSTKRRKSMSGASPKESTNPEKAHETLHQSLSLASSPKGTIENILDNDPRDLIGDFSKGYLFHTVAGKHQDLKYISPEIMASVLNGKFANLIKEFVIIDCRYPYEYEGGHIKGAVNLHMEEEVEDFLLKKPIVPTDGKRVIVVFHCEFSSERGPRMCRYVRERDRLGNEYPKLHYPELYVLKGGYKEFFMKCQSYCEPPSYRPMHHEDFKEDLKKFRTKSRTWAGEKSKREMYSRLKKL
In words: Percent inhibition of cell division cycle 25A at 50 uM. In short, it runs like this: as §1

For test [4], the target named is T1, M-phase inducer phosphatase 2. As to the kind of experiment: Inhibitory concentration of compound against Cdc25B phosphatase was determined using CDK2-p-TpY/Cyclin A as a substrate. The procedure, abridged:
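Cdc25B IC50 with Cdk2-pTpY/CycA protein substrate at 300 nM; eight inhibitor concentrations; time-dependent assays; 1 mg/mL BSA carrier added only after TCA quench, not during reaction.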

The target of test [5] is T4, M-phase inducer phosphatase 2 (Homo sapiens, UniProt P30305). In words: Inhibitory concentration of compound against truncated mutant of Cdc25B phosphatase was determined. In short, it runs like this: (§2)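 Cdc25B catalytic domain constructs (wild-type, site-directed point mutants, truncated); activity with 3-O-methylfluorescein phosphate at 50 μM (~5 × Km), product read at 477 nm by UV-vis under initial velocity (2–5% turnover); eight inhibitor concentrations, IC50 fitted; values are mean of two determinations.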

The target of test [6] is T5, M-phase inducer phosphatase 2 (Homo sapiens, UniProt P30305, E488Q). In words: Inhibitory concentration of compound against mutant E474Q of Cdc25B phosphatase was determined. The procedure, abridged:
as §2

Test [7] deals with T6, M-phase inducer phosphatase 2 (Homo sapiens, UniProt P30305, R496L). As to the kind of experiment: Inhibitory concentration of compound against mutant R482L of Cdc25B phosphatase was determined. The procedure, abridged:
as §2

In test [8] the target is T7, M-phase inducer phosphatase 3 (Homo sapiens, UniProt P30307).
T7 sequence (P30307 whole entry): T2 sequence (whole entry)
As to the kind of experiment: Eight point inhibitory concentration against Cell division cycle 25 degree C was determined. In short, it runs like this:
(§3)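 Phosphatase activity measured with 3-O-methylfluorescein phosphate at 50 μM (~5 × Km), product formation followed at 477 nm by UV-vis under initial velocity conditions (2–5% turnover) in time-dependent assays. Eight inhibitor concentrations were used, and IC50 was obtained by fitting to a dose–response equation.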

The target in test [9] is T8, M-phase inducer phosphatase 2 (Homo sapiens) (UniProt P30305).
T8 sequence (whole entry): T1 sequence (P30305 whole entry)
As to the kind of experiment: Percent inhibition of cell division cycle 25B at 50 uM. The procedure, abridged:
as §1

Test [10] has as its target T9, M-phase inducer phosphatase 1 (Homo sapiens, UniProt P30304).
T9 sequence (P30304 whole entry): T3 sequence (whole entry)
As to the kind of experiment: Eight point inhibitory concentration against Cell division cycle 25A was determined. The procedure, abridged:
as §3

Test [11] addresses T10, M-phase inducer phosphatase 2 (Homo sapiens, UniProt P30305, F489A). As to the kind of experiment: Inhibitory concentration of compound against mutant F475A of Cdc25B phosphatase was determined. The procedure, abridged:
as §2

In test [12] the target is T4, M-phase inducer phosphatase 2. As to the kind of experiment: Inhibitory concentration of compound against mutant WT of Cdc25B phosphatase was determined. In short, it runs like this:
as §2

Test [13] has as its target T1, M-phase inducer phosphatase 2. In words: Inhibitory constant of compound against Cdc25B phosphatase was determined using mFP as a substrate.
In test [14] the target is T4, M-phase inducer phosphatase 2. As to the kind of experiment: Inhibitory constant of compound against Cell division cycle 25B was determined.
Test [15] addresses M-phase inducer phosphatase 2 (Homo sapiens, UniProt P30305, R506L). In words: Inhibitory concentration of compound against mutant R492L of Cell division cycle 25B was determined. In short, it runs like this:
(§4)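 Cdc25B catalytic-domain point mutants, a truncated form and wild type were assayed with 3-O-methylfluorescein phosphate as substrate, monitored at 477 nm under initial velocity conditions. Values are the mean of two separate determinations.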

For test [16], the target named is T4, M-phase inducer phosphatase 2. As to the kind of experiment: Inhibitory concentration of compound against mutant WT of Cell division cycle 25B was determined. In short, it runs like this: as §4
In test [17] the target is M-phase inducer phosphatase 2 (Homo sapiens, UniProt P30305, M545A). As to the kind of experiment: Inhibitory concentration of compound against mutant M531A of Cell division cycle 25B was determined. The procedure, abridged:
as §4

The target of test [18] is M-phase inducer phosphatase 2 (Homo sapiens, UniProt P30305, Y542F). In words: Inhibitory concentration of compound against mutant Y528F of Cell division cycle 25B was determined. The procedure, abridged: as §4
Chain of M-phase inducer phosphatase 2 (Homo sapiens, UniProt P30305, Y542F) (P30305 whole entry Y542F): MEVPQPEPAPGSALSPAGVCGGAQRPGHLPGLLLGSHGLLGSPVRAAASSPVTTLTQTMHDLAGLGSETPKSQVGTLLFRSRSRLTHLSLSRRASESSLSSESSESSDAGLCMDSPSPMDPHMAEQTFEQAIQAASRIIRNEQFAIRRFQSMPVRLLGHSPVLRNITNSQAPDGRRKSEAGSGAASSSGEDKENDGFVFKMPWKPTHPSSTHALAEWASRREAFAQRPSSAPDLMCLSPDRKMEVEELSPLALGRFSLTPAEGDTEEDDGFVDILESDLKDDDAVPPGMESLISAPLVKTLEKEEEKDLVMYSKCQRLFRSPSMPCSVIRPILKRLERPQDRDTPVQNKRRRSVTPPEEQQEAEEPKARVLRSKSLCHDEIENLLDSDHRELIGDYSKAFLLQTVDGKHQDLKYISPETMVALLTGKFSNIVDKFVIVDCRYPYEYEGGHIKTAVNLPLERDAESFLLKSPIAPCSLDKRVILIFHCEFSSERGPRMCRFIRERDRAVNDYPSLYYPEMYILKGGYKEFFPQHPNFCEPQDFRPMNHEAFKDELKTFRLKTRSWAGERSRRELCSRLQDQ
Test [19] deals with T6, M-phase inducer phosphatase 2. In words: Inhibitory concentration of compound against mutant R482L of Cell division cycle 25B was determined. In short, it runs like this: as §4
Test [20] concerns the target T10, M-phase inducer phosphatase 2. As to the kind of experiment: Inhibitory concentration of compound against mutant F475A of Cell division cycle 25B was determined. The procedure, abridged: as §4
Test [21] has as its target M-phase inducer phosphatase 2 (Homo sapiens, UniProt P30305, E492Q). As to the kind of experiment: Inhibitory concentration of compound against mutant E478Q of Cell division cycle 25B was determined. In short, it runs like this:
as §4

Test [22] addresses T5, M-phase inducer phosphatase 2. In words: Inhibitory concentration of compound against mutant E474Q of Cell division cycle 25B was determined. In short, it runs like this:
as §4

In test [23] the target is T1, M-phase inducer phosphatase 2. In words: Inhibitory constant of compound against Cell division cycle 25B was determined using mFP as a substrate.
Test [24] has as its target M-phase inducer phosphatase 2 (Homo sapiens, UniProt P30305, R558L). As to the kind of experiment: Inhibitory concentration of compound against mutant R544L of Cell division cycle 25B was determined. The procedure, abridged:
as §4

Test [25] addresses T4, M-phase inducer phosphatase 2. As to the kind of experiment: Inhibitory concentration of compound against truncated mutant of Cell division cycle 25B was determined. The procedure, abridged: as §4
Test [26] addresses T1, M-phase inducer phosphatase 2. In words: Inhibitory concentration of compound against Cell division cycle 25B was determined using CDK2-p-TpY/Cyclin A as a substrate. The procedure, abridged:
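Cdc25B dephosphorylation of 300 nM Cdk2-pTpY/CycA protein substrate was run in time-dependent assays at eight inhibitor concentrations to give IC50. Reactions were quenched with TCA, and bovine serum albumin carrier (1 mg/mL) was added only after the quench so that it was absent during inhibitor exposure.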

Test [27] is described as follows: Inhibitory constant of compound against Cdc25 phosphatase was determined.
Test [28] concerns the target T2, M-phase inducer phosphatase 3 (Homo sapiens). As to the kind of experiment: Percent inhibition against Cdc25C phosphatase at 50 uM of compound. The procedure, abridged:
as §1

In general, pIC50 refers to the IC50 on a negative log10 scale, so that one unit is a factor of ten. A higher pIC50 goes with a low IC50. In general, inhibition refers to the percentage by which the read-out fell short of the control. Low values mean little suppression, high ones strong suppression. Usually pKi stands for the negative decadic logarithm of the Ki, by convention in mol/L. Lower therefore signals a high Ki.

pIC50, pKi: −log10 of the molar value.

T5 sequence (P30305 whole entry E488Q): as the sequence (P30305 whole entry Y542F) above, with E488Q, F542Y counted along it
T6 sequence (P30305 whole entry R496L): as the sequence (P30305 whole entry Y542F) above, with R496L, F542Y counted along it
T10 sequence (P30305 whole entry F489A): as the sequence (P30305 whole entry Y542F) above, with F489A, F542Y counted along it
Chain of M-phase inducer phosphatase 2 (Homo sapiens, UniProt P30305, E492Q) (P30305 whole entry E492Q): as the sequence (P30305 whole entry Y542F) above, with E492Q, F542Y counted along it
Chain of M-phase inducer phosphatase 2 (Homo sapiens, UniProt P30305, R506L) (P30305 whole entry R506L, the tested form may be a part): as the sequence (P30305 whole entry Y542F) above, with R506L, F542Y counted along it
Chain of M-phase inducer phosphatase 2 (Homo sapiens, UniProt P30305, M545A) (P30305 whole entry M545A): as the sequence (P30305 whole entry Y542F) above, with F542Y, M545A counted along it
Chain of M-phase inducer phosphatase 2 (Homo sapiens, UniProt P30305, R558L) (P30305 whole entry R558L): as the sequence (P30305 whole entry Y542F) above, with F542Y, R558L counted along it

For `O=C1C=C(O)C(=O)C(c2c[nH]c3ccccc23)=C1O`, the pIC50 in [1] was 4.74; in [4] it was less than 4.30; in [5], 4.47; in [6] it was 3.70; in test [7], 4.14; in [8] it was 4.52. Besides, the pIC50 is 4.60 in test [10], 4.12 in test [11] and 4.74 in test [12]. In addition, the inhibition turned out to be 69% in [2], 33% in test [3] and 75% in test [9]. This molecule had a pKi in test [13] of 4.89.
For the molecule `CC(C)=CCC/C(C)=C/CC/C(C)=C/Cc1cccc2c(C3=C(O)C(O)=CC(=O)C3=O)c[nH]c12`, the values for the negative logarithm of the IC50 (pIC50) in test [1], in test [8] and in test [10] were 5.62, 5.46 and 5.62, respectively. Further, the inhibition in [2] stood at 85%; in [3] it was 96%; in test [9] it was 89%. Moreover, the pKi in test [14] was 6.19.
For the molecule `CC(C)=CCc1cccc2c(C3=C(O)C(O)=CC(=O)C3=O)c[nH]c12`, the pIC50 is 5.25 in test [1]; 4.96 in test [15]; 5.19 in test [16]; 5.19 in [17]; 4.82 in test [18]; 4.40 in test [19]. For the same molecule, the pIC50 in test [20] is less than 4.30; in test [21] it was 5.19; in test [22] it was less than 4.30; in test [8], 4.82; in test [24], 4.92; in test [10], 5.39. Further, the results for the pIC50 in test [25] and in [26] were 4.48 and 4.55, respectively. In addition, the values for the inhibition in test [2], in [3] and in test [9] were 84%, 100% and 99%, respectively. The molecule also showed a pKi in [23] of 6.19.
In test [27], `CC(C)=CCC/C(C)=C/CC/C(C)=C/Cc1c(Cl)cc(Cl)c2c(C3=C(O)C(O)=CC(=O)C3=O)c[nH]c12` showed a negative logarithm of the Ki (pKi) of 6.33.
On to `Cc1ccc2[nH]cc(C3=C(O)C(O)=CC(=O)C3=O)c2c1`, for which the inhibition amounted to 100% in test [3], 61% in [9] and 55% in test [28]. Moreover, in [10], the pIC50 is 5.09.
